# This is one part of a sample in which hits are shown more often than they occur.
# Insulin prom act = TRM-6 insulin promoter activation; AID 1296; TRM-6 cells, insulin promoter eGFP reporter, imaging; plate-scaled: unstimulated 0, stimulated control 100; 130,000 compounds, 0.81% hits; activation, % at 2 µM;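 active = activation at 2 µM above a set limit, confirmed on inspection of the cell images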;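 also: share of cells whose green reporter signal exceeds an intensity cutoff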
#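 Test system: human fetal islet-derived TRM-6 cells with tamoxifen-inducible insulin promoter–eGFP reporter. Compound dosing: 2 µM final, single concentration. Incubation: tamoxifen pre-incubation 15 h overnight, then compound exposure 48 h at 37 °C. Signal: fixed-cell fluorescence microscopy, eGFP plus Hoechst.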
# Numbers without * were called inactive.
SMILES,Insulin prom act
O=C1Nc2ccccc2N(O)N1c1ccc(S(=O)(=O)N2CCCCCC2)cc1,8
COc1ccc(Cl)cc1NC(=O)c1cccc(NC(=O)CCC(=O)O)c1,0
O=C(OCC(=O)N1CCN(C(=O)c2ccco2)CC1)c1cc(-c2cccc(Br)c2)nc2ccccc12,7
COc1cccc(N2CCN(CC(=O)NC(=O)NCc3ccco3)CC2)c1,-8
C=CCn1c(C)cc(C(=O)COC(=O)c2ccc3c(c2)NC(=O)CS3)c1C,4
COC(=O)CN1C(=O)S/C(=C/c2cc(C)n(C)c2C)C1=O,-4
Cc1cc(C)n(CC(O)Cn2c3ccc(Br)cc3c3cc(Br)ccc32)c(=O)n1 (stereo not drawn),77*
CC(C)=Cc1c(O)nc2ccccn2c1=O,7
COc1ccc(OCc2nnc(SCC(N)=O)n2-c2ccccc2OC)cc1,160*
Cc1ccc(C2=Nc3cccnc3C(c3ccccc3)=NN2)cc1,0
Cc1cc(Nc2ccccc2)n(CCO)n1,543*
O=c1c2ccccc2nc2c3ccccc3c(NCCN3CCOCC3)nn12,9
Clc1ccc(-n2ncc3c(NCC4CCCO4)ncnc32)cc1 (stereo not drawn),0
O=C(Cn1nc(C(F)(F)F)c2c1CCC2)Nc1ccccc1C(F)(F)F,600*
CSc1nc(C)cc(/C=C\c2ccccc2)c1C#N,107
Cc1cc(C)c(C)c(OCC(=O)N2CCOCC2)c1,-3
C=CCn1c(SCc2ccccc2)nnc1-c1cccnc1,0
CCC(CC)N=C1NS(=O)(=O)c2cc([N+](=O)[O-])ccc21,-6
COc1cc(/C=N/NC(=O)c2cccc([N+](=O)[O-])c2)ccc1OCc1ccccc1,45
CCn1c(=O)cc(OCC(=O)NCc2ccc(C)o2)c2ccccc21,100*
COc1ccc(C(=O)NCCN2CCOCC2)cc1OC,-79
COc1cc2c(cc1OC)-c1cc(OCc3ccccc3Cl)nc(=O)n1CC2,-66
CCOC(=O)/C(C#N)=C\c1cccnc1,7
CCc1ccccc1NC(=S)N(CCN(C)C)Cc1cccs1,7
Cc1c(Cl)c([N+](=O)[O-])nn1Cc1ccc(C(=O)Nc2ccc(Cl)cn2)o1,3
SMILES,Insulin prom act
NC(=O)C1(N2CCCCC2)CCN(C(=O)c2cccn3c(=O)c4cc(Cl)ccc4nc23)CC1,150*
CC(Sc1nc(-c2ccc(F)cc2)cs1)C(=O)Nc1ccc(Cl)cn1 (stereo not drawn),4
CCOC(=O)c1ccc(NC(=O)CSc2nc3cccnc3n2C)cc1,-82
CCOc1ccc2c(c1)C(C)=CC(C)(C)N2C(=O)Nc1ccccc1,81*
COc1ccc(C2=NO[C@@H]3[C@@H]4C[C@@H]([C@H]5C(=O)N(C)C(=O)[C@@H]45)[C@H]23)cc1,-6
O=C(Nc1ccc(C(F)(F)F)cc1)c1cc(S(=O)(=O)NCC2COc3ccccc3O2)ccc1F (stereo not drawn),-7
Cc1cccc(-c2nnc(SCC(=O)Nc3ncccn3)n2C)c1,-9
COCCN1CCN(c2cc(-c3ccccc3)nc3cc(-c4cccc(F)c4)nn23)CC1,-7
COc1ccc2[nH]c(=O)c(CN(C(=O)c3cccnc3)c3ccccc3OC)cc2c1,8
NNC(=O)c1cc(Br)cs1,-8
COc1ccc2c(c1)O[C@@H](c1cccc(C(F)(F)F)c1)[C@H](OC(=O)NCCc1ccc(OC)c(OC)c1)C2=O,5
COC(=O)c1[nH]c2ccccc2c1NC(=O)CN1CCN(c2cccc(OC)c2)C(C)C1 (stereo not drawn),-9
Cc1ccccc1NC(=O)OCc1cccnc1Sc1ccc(Cl)cc1,0
Clc1ccc(-c2noc(CCCOc3ccccc3)n2)cc1,8
O=C(c1ccccc1)c1ccc(CN2C(=O)c3ccccc3C2=O)o1,394
O=C(c1ccccc1)c1cnc(Nc2ccccc2Cl)s1,-10
CCCCN1C(=O)C(CC(=O)NCC)SC1=Nc1ccccc1 (stereo not drawn),450*
COC(=O)CN(c1ccc(OCc2ccccc2)cc1)S(C)(=O)=O,7
COc1ccc(-c2nnc(SCC(=O)c3ccc[nH]3)n2-c2ccccc2)cc1,0
COC(=O)C/C(O)=C(/N=Nc1cccc(C(F)(F)F)c1)C(=O)OC,-9
c1ccc(CSc2ccc(-c3cccnc3)nn2)cc1,0
Cc1cccc(N2CCN(C(=O)Cc3ccc(Br)cc3)CC2)c1C,8
O=C(CSc1nnc(-c2ccco2)o1)c1ccccc1Cl,0
c1ccc(-c2nc(-n3nc4ccccc4n3)nc3ccccc23)cc1,146*
OC(COCc1ccco1)CN1CCN(C(c2ccccc2)c2ccccc2)CC1 (stereo not drawn),129*
SMILES,Insulin prom act
Cc1cc(=O)n2[nH]c(NCc3ccccc3F)nc2n1,0
CCOc1ccc(NC(=S)N2CCCN(Cc3cc(C)ccc3C)C2)cc1,7
O=S(=O)(NC1=NCCC1)c1cccc(NC(=S)NCCc2ccccc2)c1,-7
CSc1ccccc1C(=O)OCC(=O)NC1CCS(=O)(=O)C1 (stereo not drawn),0
COP(=O)(OC)c1nc(-c2ccccc2)oc1N1CCOCC1,6
CN(C)S(=O)(=O)Oc1cc(Cl)ccc1C(=O)Nc1ccc(F)cc1F,-7
Cc1ccsc1/C=N/N1CCN(C2c3ccccc3-c3ccccc32)CC1,-3
NC(=O)[C@@H]1CCCNc2c(I)cc([N+](=O)[O-])cc2C(=O)N[C@@H](Cc2ccccc2)C(=O)N[C@@H](Cc2cnc[nH]2)C(=O)N1,285*
CCOC(=O)/C(C#N)=C\C1=C(N2CCCC2)CC(C)(C)OC1,-3
COc1ccc(Cc2c(O)nc(SCC(=O)NC(C)(C)C)[nH]c2=O)cc1,7
CCOC(=O)/C(C#N)=C/c1cccc(F)c1,7
CCOC(=O)c1cc2sccc2n1CC(=O)C(C)(C)C,213*
O=C(OCn1ncc(Cl)c(Cl)c1=O)c1ccc(F)cc1,243*
CC(=O)N1C2CCCCC2S[C@H]2CCCCC21 (stereo partly drawn),200*
COc1ccc(NS(=O)(=O)c2cccc(-c3n[nH]c(=S)n3Cc3ccccc3)c2)cc1,117
C=CCOc1ccc(C2CC(C)=NN2c2ccccc2)cc1 (stereo not drawn),0
COCCCNC(=S)NNC(=O)C1CC1c1ccc(C(C)(C)C)cc1 (stereo not drawn),789*
Cc1ccc2c(c1)N(CCC(=O)NCc1cccs1)C(=O)C(C)O2 (stereo not drawn),-4
O=C(Nc1ccccc1C(=O)N/N=C/c1ccncc1)c1ccccc1,6
O=C(C1CCCO1)N1CCN(C(=S)Nc2ccc(F)cc2)CC1 (stereo not drawn),-3
Cc1ccc(CN2CCN(/N=C/C=C/c3ccccc3[N+](=O)[O-])CC2)cc1,-73
Cc1cc(C)c(-c2c(O)c3cnn(-c4ccccc4)c3[nH]c2=O)c(C)c1,-67
CN(C(=S)Nc1ccccc1)c1ccccc1,-7
Cc1nn(C(C)c2n[nH]c(=S)n2-c2cccc(Cl)c2)c(C)c1[N+](=O)[O-] (stereo not drawn),200
CC1(C)C(=O)N(OCc2ccccc2)C(C)(C)C(=O)N1OCc1ccccc1,-4
SMILES,Insulin prom act
CCN1C(=O)c2cccc3c(S(=O)(=O)Nc4ccccc4OC)ccc1c23,109
CCC(CC)c1nnc(NC(=O)CS(=O)(=O)Cc2ccccc2)s1,-43
COc1ccccc1NC(=O)CCC(=O)OCc1ccc(Cl)cc1,0
Cc1ccc(S(=O)(=O)N2CCN(C(=O)COc3ccc(NC(=O)c4ccco4)cc3)CC2)cc1,107
CNS(=O)(=O)c1cc(OC)c(OC)cc1CC(=O)OC,-8
CC(C)N1CC=C2C(C#N)=C(N)C(C#N)(C#N)[C@H](c3ccoc3)[C@H]2C1,161*
